Results as given in the EternaBench riboswitch data.

Test system: MS2 coat protein
Test: apparent Kd, MS2 coat protein; higher = weaker binding; RNA-MaP array
Procedure, shortened: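 On an Illumina sequencing chip, sequenced DNA templates served for transcription of the designed RNAs, which were then bound at room temperature by fluorescently labeled MS2 coat protein at 1.5 nM to 3 μM, with or without input ligand. Apparent Kd is the median of the fits to each cluster's binding curve. Only designs measured on at least 10 clusters were kept.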

[1] = designed as: ON switch for flavin mononucleotide, no ligand
[2] = ligand present: flavin mononucleotide, designed as: ON switch for flavin mononucleotide
[3] = designed as: OFF switch for tryptophan, no ligand
[4] = ligand present: tryptophan, designed as: OFF switch for tryptophan
[5] = designed as: OFF switch for flavin mononucleotide, no ligand
[6] = ligand present: flavin mononucleotide, designed as: OFF switch for flavin mononucleotide

Sequence | apparent Kd [5] [nM] | apparent Kd [6] [nM] | further results
ACACAUCCACAUGAGGAUCACCCAUGUAAACCGAAAUAGCACUAGGAUAUGGGACAAACAAUUCACCAGAAGGAGUAAAAGAAA |  |  | apparent Kd [1]: 52.7 nM; apparent Kd [2]: 23.8 nM
GUCACACAGUAGGAUACCAGCGUGGCUUAUCCCUGAUCGUACAUGAGGAUCACCCAUGUCCGCCCUUGGCAGCCUCCUGCUCGGA |  |  | apparent Kd (designed as: OFF switch for theophylline, no ligand): 12.7 nM; apparent Kd (ligand present: theophylline, designed as: OFF switch for theophylline): 34.5 nM
UGUCACUGUUUGGUUCAAUGAAGAAGAAUUCGAGGACCGGUACGGCCGCCACUCGCUAUGCAACAUGAGGAUCACCCAUGUAAAA |  |  | apparent Kd [3]: 15.8 nM; apparent Kd [4]: 15.3 nM
UGCUGCUCGAGAGGAUAUACGAAAUGGAACAUGAGGAUCACCCAUGUAUAUCUCCACAAACAGACGUAGAAGGCACAAUAAGGA |  |  | apparent Kd [1]: 58.2 nM; apparent Kd [2]: 45.8 nM
GUCUCUCGCUUAGGAUAUCAGCACGAUUAUCCCUGAGAAGGAAGUGACAGACAUGAGGAUCACCCAUGUAUCCAAGGUUCGAAG | 15.6 | 15 | 
CCUUAGUGAGGAUAUGCAUAGCCUUGGCGGCCAGGAGCCAAGCAGAAGGCACAUGAGGAUCACCCAUGUCCGGU | 16.6 | 22.8 | 
GAUCCGCUCGAGAAGGUCGUCGGGCACCGAGUCGAAGGAUAUCGAGAAUGAAGACAUGAGGAUCACCCAUGUGAGGAGCGAUCC | 136 | 126 | 
AGCAGAGCCUAGAAGGCAGUGCAGACCGCGCACUGAGGAUAUAGACUUUAAGAUUGUACAUGAGGAUCACCCAUGUUGAGUGGG | 563 | 450 | 
CAAUACGAUGUCAGGAUAUUAUUUCAAGUAGACGGUAAGAAGGGACAUGAGGAUCACCCAUGUACGGAAUACGC | 6.35 | 6.32 | 
GCACGGGCGAUCGGCACUUUUACUAAUAUACGAGGACCGGUACGGCCGCCACUCGAGCUAAGACAUGAGGAUCACCCAUGUAACG |  |  | apparent Kd [3]: 26.2 nM; apparent Kd [4]: 49.3 nM
UGCGUCGUUUAGAAGGGAGUGGCCCAACAUGAGGAUCACCCAUGUGACGCUCAGAAUGUAUUUGCUCAGGAUAUAAAUGUCUUU | 162 | 123 | 
ACAGAAAAUAGAGGAUAUACAAGAACAUGAGGAUCACCCAUGUAAUAACAAUAUGAUCGGUUCAAGAAGAAGGCUAAACAAAAU | 14.2 | 12.8 | 
CAACUGCUUGAGCUUACUUAUUGGACUUCCCGAGGACCGGUACGGCCGCCACUCGCAGGGACACAUGAGGAUCACCCAUGUAAAG |  |  | apparent Kd [3]: 15.7 nM; apparent Kd [4]: 16.2 nM
GCAGACAUGAGGAUCACCCAUGUACUUGGGCGAGGACCGGUACGGCCGCCACUCGUAGACUUGACGAGGAAAUGUUCUCGCAGGG |  |  | apparent Kd (designed as: ON switch for tryptophan, no ligand): 22.4 nM; apparent Kd (ligand present: tryptophan, designed as: ON switch for tryptophan): 19.1 nM
UGACUGUCGAAAGGAUAUGGUCGCACGCACACAUCAGUGUUUCACAUGAGGAUCACCCAUGUGGUCCAGAAGGUUCAUAAAUAU |  |  | apparent Kd [1]: 197 nM; apparent Kd [2]: 122 nM
CUCUUAGAAGGAUAUUAAUAAUGUUACAUGAGGAUCACCCAUGUCUCAAUAUGUGACCGUUAAGAAGGUCUAUCGC | 9.2 | 8.16 | 
AAUGUGUAAGGAUAUACCGUUCAGUCUCUCCACAAUCGAUGGUAGAAGGUACAUGAGGAUCACCCAUGUGAGGA | 14.9 | 15.2 | 
GCCAAGGUAACAGGAUAUUCUAAAGACGUGAGAUACUAAAUAAACAUGAGGAUCACCCAUGUGAAGAAGAAGGGUUAAGAGUAC | 15.2 | 12.5 | 
UUAUUCCCGGAGGAUAUCGACGUAUUUGGCGCCCGAGAAGGCCGGACAUGAGGAUCACCCAUGUCCCGUGCUCU | 5.66 | 5.82 | 
GGAUUCAGAGGAUAUACAUGAGGAUCACCCAUGUCAUUCAGCCAAGAUAUGUGUUUCAGUAGAAGGCUGAUCGG | 22.3 | 18 | 
UAAGAAGAUGAGAAGGGCCAAGUAUGAGCCGGGCGAUACAUGAGGAUCACCCAUGUUUCCUAACGGCAGGAUAUCACUUCCUAU | 5.86 | 18.8 | 
AAAAGGUCCGCUACAUGAGGAUCACCCAUGUAAAGGGUAAAUCAGGAUAUGGACGGGAGUCUUAACCAGAAGGGAUUACAGGUC |  |  | apparent Kd [1]: 31.6 nM; apparent Kd [2]: 25.1 nM
AGUGAGGUUCUAGGAUAUCUCCCUCGAGUGCAGCUACAUGAGGAUCACCCAUGUCAUGGGUGUCGAGAGAAGGAGAAGGGCUUA | 74.5 | 104 | 
UAACGCCCCUUAGGAUAUCCACGUAACCCCUCCCCCGUAAGUAGAAACAUGAGGAUCACCCAUGUGGAGAAGGAAGUGACCCGC | 20.8 | 18.9 | 
UACAAGCAAGGAUAUACAUGAGGAUCACCCAUGUGGAGAGCCAGCAAAUUCCGGAAAUGUAGAAGGUGCCACAA | 34.4 | 32.8 | 
UUGAAACAUGAGGAUCACCCAUGUCAGGAUAUCUUAACCCACUUACGCGAGUGUAGCCAGAGAAGGGACAGCGG | 12.1 | 17.4 | 
